Assay results gathered from unrelated publications.
Lines come from different studies, so protocols differ.
MAPK14: Mitogen-activated protein kinase 14 (MAPK14, Homo sapiens, UniProt Q16539)
MAPK14 T106M: Mitogen-activated protein kinase 14 (MAPK14, Homo sapiens, UniProt Q16539, T106M)

Compound | target | test | setting | quantity | value
Oc1ccc(-c2nc(-c3ccncc3)c(-c3ccc(F)cc3)[nH]2)cc1 | MAPK14 | cell-free assay | 0.5 µM | remaining signal | 7.42%
Cc1nc(Cc2cccc(C(F)(F)F)c2)sc1-c1ccc(C(N)=O)nc1 | MAPK14 | cell-free assay, competition with immobilised ligand | 1 µM | remaining binding | 100%
N#CCCc1ccc2c(c1)-c1[nH]c3ccc([N+](=O)[O-])cc3c1CC(=O)N2 | MAPK14 | cell-free assay | 0.5 µM | remaining signal | 91.8%
O=C1NC(c2ccccn2)Sc2ccccc21 (stereo not shown) | MAPK14 | cell-free assay, competition with immobilised ligand | 1 µM | remaining binding | 81%
Cc1cnc(NC2CCOCC2)nc1-n1cnc(C(=O)NC(CN)c2cc(F)cc(Cl)c2)c1 (stereo not shown) | MAPK14 T106M | enzyme activity, inhibitor, radiometric | 1 µM | remaining activity | 55%
Nc1nc(Nc2ccccc2)sc1C(=O)c1c(F)cccc1F | MAPK14 | enzyme activity, inhibitor | 10 µM | remaining activity | 8%
Cc1cc(NC(=O)c2cccc(S(F)(F)(F)(F)F)c2)cc(-n2ccn3nc(-c4cccnc4)cc23)c1 | MAPK14 | cell-free assay, competition with immobilised ligand | 1 µM | remaining binding | 100%
Cc1ccc(NC(=O)c2ccc(C)c(C(F)(F)F)c2)cc1C#Cc1nn(C2CCC(O)CC2)c2ncnc(N)c12 (stereo not shown) | MAPK14 T106M | enzyme activity, inhibitor | 10 µM | remaining activity | 88%
CC(C)(C)c1nc(-c2cccc(NS(=O)(=O)c3c(F)cccc3F)c2F)c(-c2ccnc(N)n2)s1 | MAPK14 | enzyme activity, inhibitor, radiometric | 1 µM | remaining activity | 111%
CCN(CC)CCNC(=O)c1c(C)[nH]c(/C=C2\C(=O)Nc3ccc(F)cc32)c1C | MAPK14 T106M | enzyme activity, inhibitor | 0.3 µM | inhibition | 5%
O=C(N[C@H]1CCCCC/C=C\C2C[C@@]2(C(=O)O)NC(=O)[C@@H]2C[C@@H](Oc3ccncc3)CN2C1=O)OC1CCCC1 (stereo partly shown) | MAPK14 | binding, competition with immobilised ligand | 1 µM | remaining binding | 94%
Cc1sc(C(=O)NC2COC2)cc1-n1cc(NC(=O)Nc2c(F)cccc2Cl)cn1 | MAPK14 | enzyme activity, inhibitor | 10 µM | remaining activity | 93.2%
COc1cc(Nc2cnc(C#N)c(O[C@H](C)CN(C)C)n2)ncc1-c1cnn(C)c1 | MAPK14 | enzyme activity, inhibitor, radiometric | 10 µM | remaining activity | 85%
CSc1nc(-c2ccnc(N[C@@H](C)c3ccccc3)c2)c(-c2ccc(F)cc2)[nH]1 (racemic) | MAPK14 | cell-free assay | 0.5 µM | remaining signal | 7.64%
CC(C)(O)c1cncc(-c2nc3ccc(F)cc3n2C2CC2)c1 | MAPK14 | cell-free assay, competition with immobilised ligand | 1 µM | remaining binding | 100%
Cc1ccc(Nc2nccc(N(C)c3ccc4c(C)n(C)nc4c3)n2)cc1S(N)(=O)=O | MAPK14 | enzyme activity, inhibitor | 0.3 µM | inhibition | 6%
Nc1nc(NC2CCCCC2)sc1C(=O)c1ccccc1 | MAPK14 | enzyme activity, inhibitor | 10 µM | remaining activity | 24%
CNC(=O)c1cc(Oc2ccc(NC(=O)Nc3ccc(Cl)c(C(F)(F)F)c3)cc2)ccn1 | MAPK14 | enzyme activity, inhibitor | 10 µM | inhibition | 84%
COc1cc(/C=C/C(=O)CC(=O)/C=C/c2ccc(O)c(OC)c2)ccc1O | MAPK14 | enzyme activity, inhibitor | 1 µM | activity vs control | 104%
FC(F)c1nc2ccccc2n1-c1nc(N2CCOCC2)nc(N2CCOCC2)n1 | MAPK14 | enzyme activity, inhibitor | 10 µM | remaining activity | 89%
Cc1ccc(C(=O)Nc2ccc(CN3CCN(C)CC3)c(C(F)(F)F)c2)cc1C#Cc1cnc2cccnn12 | MAPK14 | enzyme activity, inhibitor | 23.5 nM | remaining activity | 29%
O=C(NC[C@@H]1[C@H]2CN(C(=O)OCc3cc(C(F)(F)F)cc(C(F)(F)F)c3)C[C@@H]12)c1ccc2[nH]nnc2c1 | MAPK14 | cell-free assay, competition with immobilised ligand | 1 µM | remaining binding | 100%
Cc1cc(NC(=O)c2cccc3cc(-c4cccc5[nH]nc(N)c45)ccc23)ccc1F | MAPK14 T106M | enzyme activity, inhibitor | 0.1 µM | activity vs control | 96%
Cc1cc(-n2nc(Cc3cc(F)cc(C(F)(F)F)c3)nc2C)ccc1C(N)=O | MAPK14 | cell-free assay, competition with immobilised ligand | 1 µM | remaining binding | 95%
CC(C)c1ccc(NC(=O)c2cccs2)c(-c2nc3ccccc3[nH]c2=O)c1 | MAPK14 | enzyme activity, inhibitor | 1 µM | activity vs control | 102%
CN(C)C1CCN(CC#Cc2nn(C3CCCC3)c3nc(NCc4ccccc4)ncc23)C1 (stereo not shown) | MAPK14 | enzyme activity, inhibitor, FRET | 10 µM | inhibition | 4%
O=C1Nc2ccc(Cl)cc2C1=Cc1cc(Cl)c(O)c(Cl)c1 | MAPK14 | cell-free assay | 0.5 µM | remaining signal | 74.6%
O=C(NCCCC1CCCCC1)c1ccc(CNC(=O)c2cnn(-c3ccccc3)c2C(F)(F)F)cc1 | MAPK14 | cell-free assay, competition with immobilised ligand | 0.1 µM | remaining binding | 100%
